From ChEMBL document CHEMBL3621107, “Ring fusion strategy for synthesis and lead optimization of sulfur-substituted anthra[1,2-c][1,2,5]thiadiazole-6,11-dione derivatives as promising scaffold of antitumor agents” (Eur J Med Chem, 2015)

What was measured:
UACC-62 = assay: Cytotoxicity against human UACC62 cells assessed as cell growth at 10 uM after 48 hrs by SRB assay relative to control; assay type: functional; conditions: UACC-62, 48 h, read-out: Activity
Procedure, shortened: (§1)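 NCI-60 one-dose screen run by NCI DTP: each cell line exposed to a single 10 µM dose, and percentage growth recorded against untreated growth.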

DU-145 = assay: Cytotoxicity against human DU145 cells after 72 hrs by MTT assay; assay type: functional, cell-based; conditions: DU-145, 72 h
Procedure, shortened: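 DU-145 cells grown in RPMI-1640 with 5% heat-inactivated fetal calf serum at 37 °C, 5% CO2. About 2×10^3 cells per well were seeded and incubated for 24 h. Compounds were dissolved in DMSO freshly and diluted into medium (vehicle 0.1% DMSO), then cells were exposed for 72 h. MTT was added for 3 h at 37 °C and absorbance read at 570 nm.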

NCI/ADR-RES = assay: Cytotoxicity against human NCI/ADR-RES cells assessed as cell growth at 10 uM after 48 hrs by SRB assay relative to control; assay type: functional; conditions: read-out: Activity
Procedure, shortened: (§2)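 First-stage NCI DTP one-dose screen against the 60 human tumour cell line panel. Compounds were tested at a single 10 μM level, and results are given as growth percentage.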

K562 = assay: Cytotoxicity against human K562 cells assessed as cell growth at 10 uM after 48 hrs by SRB assay relative to control; assay type: functional; conditions: K562, 48 h, read-out: Activity
Procedure, shortened: (§3)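 First-stage NCI-60 screen by the NCI Developmental Therapeutics Program. Each compound was tested once at a single concentration of 10 μM against the 60-cell-line panel. Growth percentage was reported for each cell line.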

HT-29 = assay: Cytotoxicity against human HT-29 cells assessed as cell growth at 10 uM after 48 hrs by SRB assay relative to control; assay type: functional; conditions: HT-29, 48 h, read-out: Activity; procedure, shortened: as §3
LOX IMVI = assay: Cytotoxicity against human LOXIMVI cells assessed as cell growth at 10 uM after 48 hrs by SRB assay relative to control; assay type: functional; conditions: read-out: Activity; procedure, shortened: as §3
SK-MEL-28 = assay: Cytotoxicity against human SK-MEL-28 cells assessed as cell growth at 10 uM after 48 hrs by SRB assay relative to control; assay type: functional; conditions: SK-MEL-28, 48 h, read-out: Activity; procedure, shortened: as §2
MOLT-4 = assay: Cytotoxicity against human MOLT4 cells assessed as cell growth at 10 uM after 48 hrs by SRB assay relative to control; assay type: functional; conditions: MOLT-4, 48 h, read-out: Activity; procedure, shortened: as §2
[1] = Cytotoxicity against human EKVX cells assessed as cell growth at 10 uM after 48 hrs by SRB assay relative to control; assay type: functional; conditions: read-out: Activity; procedure, shortened: as §3
HCT-15 = assay: Cytotoxicity against human HCT15 cells assessed as cell growth at 10 uM after 48 hrs by SRB assay relative to control; assay type: functional; conditions: HCT-15, 48 h, read-out: Activity; procedure, shortened: as §3
SF-268 = assay: Cytotoxicity against human SF268 cells assessed as cell growth at 10 uM after 48 hrs by SRB assay relative to control; assay type: functional; conditions: SF-268, 48 h, read-out: Activity; procedure, shortened: as §2
HCC 2998 = assay: Cytotoxicity against human HCC2998 cells assessed as cell growth at 10 uM after 48 hrs by SRB assay relative to control; assay type: functional; conditions: HCC 2998, 48 h, read-out: Activity; procedure, shortened: as §3
Malme-3M = assay: Cytotoxicity against human MALME-3M cells assessed as cell growth at 10 uM after 48 hrs by SRB assay relative to control; assay type: functional; conditions: read-out: Activity; procedure, shortened: as §3
IGROV-1 = assay: Cytotoxicity against human IGROV1 cells assessed as cell growth at 10 uM after 48 hrs by SRB assay relative to control; assay type: functional; conditions: IGROV-1, 48 h, read-out: Activity; procedure, shortened: as §3
HOP-92 = assay: Cytotoxicity against human HOP92 cells assessed as cell growth at 10 uM after 48 hrs by SRB assay relative to control; assay type: functional; conditions: HOP-92, 48 h, read-out: Activity; procedure, shortened: as §3
SK-MEL-2 = assay: Cytotoxicity against human SK-MEL-2 cells assessed as cell growth at 10 uM after 48 hrs by SRB assay relative to control; assay type: functional; conditions: SK-MEL-2, 48 h, read-out: Activity; procedure, shortened: as §2
NCI-H23 = assay: Cytotoxicity against human NCI-H23 cells assessed as cell growth at 10 uM after 48 hrs by SRB assay relative to control; assay type: functional; conditions: NCI-H23, 48 h, read-out: Activity; procedure, shortened: as §2
SN12C = assay: Cytotoxicity against human SN12C cells assessed as cell growth at 10 uM after 48 hrs by SRB assay relative to control; assay type: functional; conditions: read-out: Activity; procedure, shortened: as §2
NCI-H522 = assay: Cytotoxicity against human NCI-H522 cells assessed as cell growth at 10 uM after 48 hrs by SRB assay relative to control; assay type: functional; conditions: NCI-H522, 48 h, read-out: Activity; procedure, shortened: as §2
KM12 = assay: Cytotoxicity against human KM12 cells assessed as cell growth at 10 uM after 48 hrs by SRB assay relative to control; assay type: functional; conditions: KM12, 48 h, read-out: Activity; procedure, shortened: as §3
UO-31 = assay: Cytotoxicity against human UO31 cells assessed as cell growth at 10 uM after 48 hrs by SRB assay relative to control; assay type: functional; conditions: UO-31, 48 h, read-out: Activity; procedure, shortened: as §1
786-0 = assay: Cytotoxicity against human 786-0 cells assessed as cell growth at 10 uM after 48 hrs by SRB assay relative to control; assay type: functional; conditions: 786-0, 48 h, read-out: Activity; procedure, shortened: as §3
MDA-MB-468 = assay: Cytotoxicity against human MDA-MB-468 cells assessed as cell growth at 10 uM after 48 hrs by SRB assay relative to control; assay type: functional; conditions: MDA-MB-468, 48 h, read-out: Activity; procedure, shortened: as §2
PC-3 = assay: Cytotoxicity against human PC3 cells assessed as cell growth at 10 uM after 48 hrs by SRB assay relative to control; assay type: functional; conditions: PC-3, 48 h, read-out: Activity; procedure, shortened: as §2
M14 = assay: Cytotoxicity against human M14 cells assessed as cell growth at 10 uM after 48 hrs by SRB assay relative to control; assay type: functional; conditions: M14, 48 h, read-out: Activity; procedure, shortened: as §3
RPMI-8226 = assay: Cytotoxicity against human RPMI8226 cells assessed as cell growth at 10 uM after 48 hrs by SRB assay relative to control; assay type: functional; conditions: RPMI-8226, 48 h, read-out: Activity; procedure, shortened: as §2
ACHN = assay: Cytotoxicity against human ACHN cells assessed as cell growth at 10 uM after 48 hrs by SRB assay relative to control; assay type: functional; conditions: read-out: Activity; procedure, shortened: as §3
SK-MEL-5 = assay: Cytotoxicity against human SK-MEL-5 cells assessed as cell growth at 10 uM after 48 hrs by SRB assay relative to control; assay type: functional; conditions: SK-MEL-5, 48 h, read-out: Activity; procedure, shortened: as §2
MDA-MB-435 = assay: Cytotoxicity against human MDA-MB-435 cells assessed as cell growth at 10 uM after 48 hrs by SRB assay relative to control; assay type: functional; conditions: MDA-MB-435, 48 h, read-out: Activity; procedure, shortened: as §2
SNB-75 = assay: Cytotoxicity against human SNB75 cells assessed as cell growth at 10 uM after 48 hrs by SRB assay relative to control; assay type: functional; conditions: SNB-75, 48 h, read-out: Activity; procedure, shortened: as §1
CAKI-1 = assay: Cytotoxicity against human Caki1 cells assessed as cell growth at 10 uM after 48 hrs by SRB assay relative to control; assay type: functional; conditions: CAKI-1, 48 h, read-out: Activity; procedure, shortened: as §3

COc1cccc(Sc2cc3c(c4nsnc24)C(=O)c2ccccc2C3=O)c1
growth at 10 µM (UACC-62): 87.7%
IC50 (DU-145): > 15 µM
growth at 10 µM (NCI/ADR-RES): 92.7%
growth at 10 µM (K562): 38.5%
growth at 10 µM (HT-29): 105%
growth at 10 µM (LOX IMVI): 71%
growth at 10 µM (SK-MEL-28): 102%
growth at 10 µM (MOLT-4): 35.8%
growth at 10 µM [1]: 105%
growth at 10 µM (HCT-15): 71.9%
growth at 10 µM (SF-268): 89.8%
growth at 10 µM (HCC 2998): 105%
growth at 10 µM (Malme-3M): 113%
growth at 10 µM (IGROV-1): 99.9%
growth at 10 µM (HOP-92): 101%
growth at 10 µM (SK-MEL-2): 82.6%
growth at 10 µM (NCI-H23): 76.4%
growth at 10 µM (SN12C): 95.9%
growth at 10 µM (NCI-H522): 82.4%
growth at 10 µM (KM12): 97.1%
growth at 10 µM (UO-31): 75.5%
growth at 10 µM (786-0): 103%
growth at 10 µM (MDA-MB-468): 93.5%
growth at 10 µM (PC-3): 76%
growth at 10 µM (M14): 94.2%
growth at 10 µM (RPMI-8226): 52%
growth at 10 µM (ACHN): 98.7%
growth at 10 µM (SK-MEL-5): 100%
growth at 10 µM (MDA-MB-435): 72.5%
growth at 10 µM (SNB-75): 81.8%

Cc1cc(C)cc(Sc2cc3c(c4nsnc24)C(=O)c2ccccc2C3=O)c1
growth at 10 µM (UACC-62): 103%
IC50 (DU-145): > 15 µM
growth at 10 µM (NCI/ADR-RES): 97.5%
growth at 10 µM (K562): 75.6%
growth at 10 µM (HT-29): 105%
growth at 10 µM (LOX IMVI): 90.2%
growth at 10 µM (SK-MEL-28): 112%
growth at 10 µM (MOLT-4): 71.4%
growth at 10 µM [1]: 100%
growth at 10 µM (HCT-15): 90.9%
growth at 10 µM (SF-268): 108%
growth at 10 µM (HCC 2998): 109%
growth at 10 µM (Malme-3M): 102%
growth at 10 µM (IGROV-1): 96.7%
growth at 10 µM (HOP-92): 93.5%
growth at 10 µM (SK-MEL-2): 108%
growth at 10 µM (NCI-H23): 90.4%
growth at 10 µM (SN12C): 105%
growth at 10 µM (NCI-H522): 106%
growth at 10 µM (KM12): 105%
growth at 10 µM (UO-31): 69.1%
growth at 10 µM (786-0): 98.2%
growth at 10 µM (CAKI-1): 91%
growth at 10 µM (MDA-MB-468): 116%
growth at 10 µM (PC-3): 81.3%
growth at 10 µM (M14): 100%
growth at 10 µM (RPMI-8226): 89.1%
growth at 10 µM (ACHN): 98%
growth at 10 µM (SK-MEL-5): 107%
growth at 10 µM (MDA-MB-435): 105%
growth at 10 µM (SNB-75): 80.6%

O=C1c2ccccc2C(=O)c2c1cc(Sc1ccccc1Br)c1nsnc21
growth at 10 µM (UACC-62): 39.6%
IC50 (DU-145): 9.58 µM
growth at 10 µM (NCI/ADR-RES): -29.9%
growth at 10 µM (K562): 29.7%
growth at 10 µM (HT-29): 96.5%
growth at 10 µM (LOX IMVI): -15.3%
growth at 10 µM (SK-MEL-28): 64.7%
growth at 10 µM (MOLT-4): 29.7%
growth at 10 µM [1]: 77.7%
growth at 10 µM (HCT-15): 39.7%
growth at 10 µM (SF-268): -5.11%
growth at 10 µM (HCC 2998): 78.4%
growth at 10 µM (Malme-3M): 35.3%
growth at 10 µM (IGROV-1): 27.9%
growth at 10 µM (HOP-92): 37.6%
growth at 10 µM (SK-MEL-2): 35%
growth at 10 µM (NCI-H23): 18%
growth at 10 µM (SN12C): 22.6%
growth at 10 µM (NCI-H522): 30.8%
growth at 10 µM (KM12): 57.9%
growth at 10 µM (UO-31): 56.1%
growth at 10 µM (786-0): -6.19%
growth at 10 µM (CAKI-1): 29.7%
growth at 10 µM (MDA-MB-468): -79.9%
growth at 10 µM (PC-3): 4.23%
growth at 10 µM (M14): 59.5%
growth at 10 µM (RPMI-8226): 9.4%
growth at 10 µM (ACHN): 25.5%
growth at 10 µM (SK-MEL-5): 46.3%
growth at 10 µM (MDA-MB-435): -73%
growth at 10 µM (SNB-75): 47.2%
